Data as given in paper PMC6032914 (Clinical Pharmacology in Drug Development, 2018).
pKd: −log10 of the molar value. Where two headings read alike, the source gives them in different places.

Key:
[1] = Gefitinib pharmacokinetics; format: in vivo; conditions: human, plasma, oral, Tmax (h), mean (SD), gefitinib 250 mg daily with ficlatuzumab 20 mg/kg
[2] = Safety and tolerability; format: in vivo, human; conditions: every 2 weeks, plus gefitinib 250 mg/day
[3] = Ficlatuzumab serum pharmacokinetics; format: in vivo, human
[4] = test system: serum HGF; assay: Serum HGF pharmacodynamic marker; format: in vivo, human; conditions: total serum HGF after ficlatuzumab administration
Outline: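 Peripheral blood for serum total HGF was drawn before treatment and 3 h postinfusion on day 1, predose on days 2, 3, 8 and 22–28, predose and 2 h postinfusion on day 15 of cycle 1, and predose on cycle 3 day 1.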

[5] = Ficlatuzumab antidrug antibody; format: in vivo, human
[6] = target: HGF; conditions: affinity of ficlatuzumab to HGF; cited from earlier work
[7] = cited from earlier work
[8] = test system: NSCLC xenografts; conditions: cited from earlier work
[9] = test system: phospho‐c‐Met and phospho‐Akt; conditions: NSCLC tumor lysates, alone or in combination; cited from earlier work
[10] = test system: c‐Met‐positive advanced NSCLC; conditions: in combination with erlotinib; cited from earlier work
[11] = ficlatuzumab 10 mg/kg, Cycle 1, day 1, n = 3
[12] = ficlatuzumab 20 mg/kg, Cycle 1, day 1, n = 12
[13] = ficlatuzumab 20 mg/kg, Cycle 4, day 1, n = 6
[14] = 15 patients receiving monotherapy 20 mg/kg

COc1cc2ncnc(Nc3ccc(F)c(Cl)c3)c2cc1OCCCN1CCOCC1 [Gefitinib, gefitinib]
Tmax ([1]; Cycle 1, day 1, n = 12): 5.4 h
Tmax ([1]; Cycle 4, day 1, n = 6): 9.9 h

Ficlatuzumab: humanized IgG1κ inhibitory monoclonal antibody that binds to HGF and prevents the ligand from activating the c‐Met receptor
recommended phase 2 dose (RP2D) of ficlatuzumab [2]: 20 mg/kg
mean trough level of ficlatuzumab ([3]; beginning of cycle 4, 20 mg/kg cohort, n = 8): 413.1 µg/mL
Ficlatuzumab drug exposure (Cmax and AUC0–last) versus dose ([3]; cycle 1, 10 and 20 mg/kg): approximately proportional to dose
AUC0–last (mg·h/mL), mean (SD) [3, 11]: 39.2 (4.5) mg·h/mL
Cmax (μg/mL), mean (SD) [3, 11]: 229 (8.9) μg/mL
t1/2 (Days), mean (SD) [3, 11]: 15.2 (4.7) Days
AUC0–last (mg·h/mL), mean (SD) [3, 12]: 81.3 (16.5) mg·h/mL
Cmax (μg/mL), mean (SD) [3, 12]: 544 (141) μg/mL
t1/2 (Days), mean (SD) [3, 12]: 11.3 (3.2) Days
AUC0–last (mg·h/mL), mean (SD) [3, 13]: 212 (47.3) mg·h/mL
Cmax (μg/mL), mean (SD) [3, 13]: 1070 (220) μg/mL
mean half‐life ([3]; first dose in cycle 1, dose not stated): approximately 15 days
highest HGF level observed [4]: ≈ 14 ng/mL
ADA result of postficlatuzumab samples ([5]; 41 samples from 14 patients): negative
immunogenicity ([5]; any patients during the observation period): not immunogenic
pKd [6]: 11.52
TEAE fatigue [7, 14]: 5 patients
TEAE hypokalemia [7, 14]: 4 patients
TEAE nausea [7, 14]: 4 patients
TEAE peripheral edema [7, 14]: 8 patients
TEAE vomiting [7, 14]: 5 patients
tolerability of the highest administered dose ([7]; ficlatuzumab 20 mg/kg): well tolerated without any dose‐limiting toxicities
grade 3/4 TEAE hypokalemia ([7]; ficlatuzumab monotherapy): 4 patients
recommended phase 2 dose (RP2D) of ficlatuzumab ([7]; intravenous every 2 weeks, with oral erlotinib 150 mg/day): 20 mg/kg
tumor growth [8]: inhibits tumor growth
phospho‐c‐Met and phospho‐Akt levels [9]: decreased

onartuzumab: c‐Met‐targeted monovalent monoclonal antibody, tested in combination with erlotinib
outcome of the phase 3 study [10]: lack of efficacy
